Measurements taken from publication PMC2755535 (Archives of toxicology, 2009).

What was measured:
[1] = assay type: in vivo, female Sprague-Dawley rats; conditions: oral 21 days, N-EtFOSE 5.0 mg/kg or ciprofibrate 7.5 mg/kg/day
[2] = Histopathological evaluation of H&E stained liver and uterus sections; assay type: in vivo, female Sprague-Dawley rats
[3] = test system: peroxisomal acyl Co-A oxidase (AOX); assay: Peroxisomal acyl Co-A oxidase activity in liver homogenates; assay type: in vivo, female Sprague-Dawley rats; conditions: for AOX activity in liver, change versus control (significance): Figure 3; for Increase of peroxisomal AOX activity in liver compared to control: oral 21 days, N-EtFOSE increase p = 0.35
total SOD = assay: Total SOD activity in liver and uterus; assay type: in vivo, female Sprague-Dawley rats; conditions: Figure 4
[4] = test system: Manganese superoxide dismutase (MnSOD); assay: MnSOD activity in liver and uterus; assay type: in vivo, female Sprague-Dawley rats; conditions: Figure 4; for MnSOD activity in the liver, change versus control: ciprofibrate p = 0.07
[5] = test system: copper zinc superoxide dismutase (CuZnSOD); assay: CuZnSOD activity in liver and uterus; assay type: in vivo, female Sprague-Dawley rats; conditions: Figure 4
Catalase = Catalase activity in liver and uterus; assay type: in vivo, female Sprague-Dawley rats; conditions: Figure 5
In short: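 Female Sprague-Dawley rats were gavaged once daily, 5 days/week for 21 days, with test compound at 5.0 mg/kg in corn oil (2 mL/kg) or with vehicle. A positive control peroxisome proliferator was given at 7.5 mg/kg/day in water/methylcellulose. H2O2 was added to liver or uterus homogenate in potassium phosphate buffer (pH 7.8), and H2O2 loss at 240 nm was followed for 2 min. Results are milli-k units/mg Lowry protein, compared by ANOVA with Dunnett's test.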

Total GPx = Total GPx activity; assay type: in vivo, female Sprague-Dawley rats; conditions: Figure 6
In short: (§1)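 Rats were dosed orally for 21 days (5 days/week) with test compound at 5.0 mg/kg/day in corn oil, with vehicle, or with a positive control. Liver and uterus homogenates were assayed in a coupled glutathione reductase/NADPH system, reading NADPH decrease at 340 nm. H2O2 was the substrate for GPx-1 and cumene hydroperoxide for total GPx. Results are milliunits/mg Lowry protein, analysed by ANOVA and Dunnett's test (p<0.05).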

GPx-1 = GPx-1 activity; assay type: in vivo, female Sprague-Dawley rats; conditions: Figure 6
In short: as §1

[6] = test system: reduced to oxidized glutathione; assay: Total and oxidized glutathione; assay type: in vivo, female Sprague-Dawley rats; conditions: data not shown
In short: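 Female Sprague-Dawley rats were gavaged for 21 days (5 days/week) with test compound at 5.0 mg/kg in corn oil (n=9), vehicle (n=9), or a reference peroxisome proliferator at 7.5 mg/kg/day (n=8), then killed by CO2. Liver and uterus aliquots were homogenized immediately in 5% 5-sulfosalicylic acid. Total and oxidized glutathione were measured by enzymatic recycling, and the GSH:GSSG ratio was derived.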

[7] = test system: Thiobarbituric acid reactive substances (TBARS); assay: TBARS in whole liver homogenate; assay type: in vivo, female Sprague-Dawley rats; conditions: data not shown
In short: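 Female Sprague-Dawley rats were gavaged once daily, 5 days/week for 21 days. Groups: test compound at 5.0 mg/kg in corn oil (2 mL/kg, n=9), corn-oil vehicle (n=9), or a reference peroxisome proliferator at 7.5 mg/kg/day in water/methylcellulose (n=8). Euthanasia was 3 days (1 day for the reference agent) after the last dose. TBARS were measured fluorometrically in whole liver homogenate.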

[8] = Levels of N-EtFOSE and metabolites in liver and serum; assay type: in vivo, female Sprague-Dawley rats; conditions: for %TD in Serum (× 10^-3) / %TD in Serum: assuming serum volume of 4.86 mL/100 mg; for Liver: serum ratio: N-EtFOSE-treated female rats, mean
[9] = rat, in vivo; cited from earlier work
[10] = sheep, in vivo; cited from earlier work
[11] = human blood; ref Kärrman et al., 2006b; cited from earlier work
[12] = sheep; ref Vitayavirasuk and Bowen, 1999; cited from earlier work
[13] = rat, in vivo; cited from earlier work; remark: listed apart in the source
[14] = percentage of the total N-EtFOSE dose
[15] = percentage of the total N-EtFOSE dose, recovery adjusted

SMILES | Survival and clinical signs of toxicity [1] | Ratio of Organ Weight to Body Weight, Spleen ([1]; mean ± SD) | AOX activity in liver, change versus control (significance) [3] | Increase of peroxisomal AOX activity in liver compared to control [3] [fold] | Total SOD activity in the liver, change versus control (total SOD) | Total SOD activity in the uterus, change versus control (total SOD) | MnSOD activity in the liver, change versus control [4] | MnSOD activity in the uterus, change versus control [4] | CuZnSOD activity in the liver, change versus control [5] | CuZnSOD activity in the uterus, change versus control [5] | Catalase activity in the liver, change versus control (Catalase) | Catalase activity in the uterus, change versus control (Catalase) | Total GPx activity in the liver, change versus control (Total GPx) | Total GPx activity in the uterus, change versus control (Total GPx) | GPx-1 activity in the liver, change versus control (GPx-1) | GPx-1 activity in the uterus, change versus control (GPx-1) | GSH:GSSG ratio in the liver [6] | %TD in Serum (× 10^-3) [8, 14] | %TD in Liver [8, 15] [%TD] | Liver: serum ratio [8] | further results
CC(C)(Oc1ccc(C2CC2(Cl)Cl)cc1)C(=O)O (stereo not shown) [Ciprofibrate, reference compound] | no clinical findings | 2.5 ± 0.2 % (× 10^-3) | significant increase | 300 | not significant effect | did not significantly alter | tended to be increased | significantly decreased | not significant effect | increased | not significantly altered | did not alter | significantly decreased | significantly decreased | significantly decreased | decreased only in the liver | Neither N-EtFOSE nor ciprofibrate had an effect |  |  |  | Organ weight, Kidney ([1]; mean ± SD): 1.69 ± 0.05 g; Organ weight, Liver ([1]; mean ± SD): 13 ± 0.97 g; Organ weight, Spleen ([1]; mean ± SD): 0.58 ± 0.04 g; Organ weight, Uterus ([1]; mean ± SD): 0.31 ± 0.06 g; Ratio of Organ Weight to Body Weight, Liver ([1]; mean ± SD): 5.9 ± 0.3 %; Histopathological evaluation of H&E stained liver and uterus slices ([2]; oral 21 days, data not shown): did not reveal pathological changes; GSH:GSSG ratio in the uterus [6]: Neither N-EtFOSE nor ciprofibrate had an effect; TBARS in the liver [7]: Neither N-EtFOSE nor ciprofibrate had an effect
NS(=O)(=O)C(F)(F)C(F)(F)C(F)(F)C(F)(F)C(F)(F)C(F)(F)C(F)(F)C(F)(F)F [FOSA, perfluorooctanesulfonamide] |  |  |  |  |  |  |  |  |  |  |  |  |  |  |  |  |  | 25.3 ± 6.1 (× 10^-3) %TD (× 10^-3) | 0.29 ± 0.06 |  | Kp at 3 days after the last dose ([8]; female, Sprague-Dawley, rat, in vivo): 10.1; half-life [9]: approximately 100 hours; elimination phase half-life [10]: 63.4 h; mean plasma-to-whole blood ratio [11]: 0.2; plasma-to-whole blood ratio [12]: 0.04
O=S(=O)(NCCO)C(F)(F)C(F)(F)C(F)(F)C(F)(F)C(F)(F)C(F)(F)C(F)(F)C(F)(F)F [FOSE, perfluorooctanesulfonamidoethanol] |  |  |  |  |  |  |  |  |  |  |  |  |  |  |  |  |  | 0.07 ± 0.03 (× 10^-3) %TD (× 10^-3) |  | 6.4 | %TD in Liver (× 10^-3) [8, 15]: 0.58 ± 0.35 (× 10^-3) %TD (× 10^-3)
CCN(CC(=O)O)S(=O)(=O)C(F)(F)C(F)(F)C(F)(F)C(F)(F)C(F)(F)C(F)(F)C(F)(F)C(F)(F)F [N-EtFOSAA, N-ethyl perfluorooctanesulfonamidoacetate] |  |  |  |  |  |  |  |  |  |  |  |  |  |  |  |  |  |  | 0.43 ± 0.13 | 1.3 | %TD in Serum [8, 14]: 0.38 ± 0.17 %TD
CCN(CCO)S(=O)(=O)C(F)(F)C(F)(F)C(F)(F)C(F)(F)C(F)(F)C(F)(F)C(F)(F)C(F)(F)F [N-EtFOSE, N-Ethyl perfluorooctanesulfonamidoethanol] | no clinical findings | 2.7 ± 0.2 % (× 10^-3) | did not reach statistical significance | 16 | significantly increased | significantly increased | significantly increased | only exception | significantly increased | significantly increased | not significantly altered | significantly increased | No significant change | significant decrease | No significant change | no effect | Neither N-EtFOSE nor ciprofibrate had an effect | 0.42 ± 0.20 (× 10^-3) (n=5) %TD (× 10^-3) |  |  | Ratio of Organ Weight to Body Weight, Kidney ([1]; mean ± SD): 6.8 ± 0.4%; Ratio of Organ Weight to Body Weight, Uterus ([1]; mean ± SD): 1.6 ± 0.3%; Histopathological evaluation of H&E stained liver and uterus slices ([2]; rat, in vivo, po): did not reveal pathological changes; Uncorrected N-EtFOSE level in the liver ([8]; rat, in vivo): c Corrected N-EtFOSE levels in the liver are not reported because of the poor recovery rate (2.5±1%); uncorrected N-EtFOSE levels group were low, with 4.6 ± 4.7 ppb in N-EtFOSE-treated animals and 7.8 ± 1.3 ppb in control animals.; GSH:GSSG ratio in the uterus [6]: Neither N-EtFOSE nor ciprofibrate had an effect; TBARS in the liver [7]: Neither N-EtFOSE nor ciprofibrate had an effect; Doses causing a reduced body weight gain in pregnant rats [13]: > 5 mg/kg body weight/day
O=S(=O)(O)C(F)(F)C(F)(F)C(F)(F)C(F)(F)C(F)(F)C(F)(F)C(F)(F)C(F)(F)F [PFOS, perfluorooctane sulfonic acid] |  |  |  |  |  |  |  |  |  |  |  |  |  |  |  |  |  |  | 6.23 ± 0.95 | 2.3 | %TD in Serum [8, 14]: 3.86 ± 0.86 %TD; Share of the total N-EtFOSE dose in the serum and liver ([8]; serum plus liver): approximately 9.5±1.2%
